Key:
[1] = target: Serine/threonine-protein kinase B-raf (Homo sapiens, UniProt P15056, V600E); experiment: Inhibition of human BRAF V600E mutant using myelin basic protein as substrate in presence of [gamma-33P]ATP incubated for 40 mins by scintillation counting method
Summary of the method: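 Radiometric kinase assay run at Reaction Biology. Kinase (5−10 mU) in 25 mM Tris pH 7.5, 0.02 mM EGTA, 10 mM magnesium acetate with 0.66 mg/mL myelin basic protein and [γ-33P]ATP at 1 μM ATP. Reaction started with Mg-ATP and run 40 min at room temperature, then stopped with 3% phosphoric acid. Spotted on P30 filtermat, washed, scintillation counted.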

[2] = target: RAF proto-oncogene serine/threonine-protein kinase (Homo sapiens, UniProt P04049); experiment: Inhibition of human wild type CRAF using myelin basic protein as substrate in presence of [gamma-33P]ATP incubated for 40 mins by scintillation counting method
[3] = target: Serine/threonine-protein kinase/endoribonuclease IRE1 (Homo sapiens, UniProt O75460); experiment: Inhibition of ERN1 (unknown origin) incubated for 1 hr by qPCR analysis
Summary of the method: (§1)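 Competition binding assay. Kinases were either T7-phage-tagged (grown in an E. coli BL21-derived host) or expressed in HEK-293 cells and DNA-tagged. […] Bound kinase was eluted with non-biotinylated ligand and quantified by qPCR.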

[4] = target: Fibroblast growth factor receptor 1 (Homo sapiens, UniProt P11362); experiment: Inhibition of FGFR1 (unknown origin) incubated for 1 hr by qPCR analysis
[5] = target: Homeodomain-interacting protein kinase 1 (Homo sapiens, UniProt Q86Z02); experiment: Inhibition of HIPK1 (unknown origin) incubated for 1 hr by qPCR analysis; summary of the method: as §1
[6] = target: Mitogen-activated protein kinase 8 (Homo sapiens, UniProt P45983); experiment: Inhibition of MAPK8 (unknown origin) incubated for 1 hr by qPCR analysis; summary of the method: as §1
[7] = target: Mitogen-activated protein kinase 11 (Homo sapiens, UniProt Q15759); experiment: Inhibition of MAPK11 (unknown origin) incubated for 1 hr by qPCR analysis; summary of the method: as §1
[8] = target: Mitogen-activated protein kinase 14 (Homo sapiens, UniProt Q16539); experiment: Inhibition of MAPK14 (unknown origin) incubated for 1 hr by qPCR analysis; summary of the method: as §1
[9] = target: Mitogen-activated protein kinase kinase kinase 20 (Homo sapiens, UniProt Q9NYL2); experiment: Inhibition of ZAK (unknown origin) incubated for 1 hr by qPCR analysis; summary of the method: as §1
[10] = target: BDNF/NT-3 growth factors receptor (Homo sapiens, UniProt Q16620); experiment: Inhibition of NTRK2 (unknown origin) incubated for 1 hr by qPCR analysis
[11] = tested on: Panel renal (Carcinoma cell lines); experiment: Antiproliferative activity against human Panel renal (Carcinoma cell lines) assessed as cell growth inhibition measured after 48 hrs by SRB assay
[12] = tested on: Panel prostate (Carcinoma cell lines); experiment: Antiproliferative activity against human Panel prostate (Carcinoma cell lines) assessed as cell growth inhibition measured after 48 hrs by SRB assay
[13] = tested on: Panel breast (Carcinoma cell lines); experiment: Antiproliferative activity against human Panel breast (Carcinoma cell lines) assessed as cell growth inhibition measured after 48 hrs by SRB assay
Malme-3M = experiment: Antiproliferative activity against human Malme-3M cells assessed as cell growth inhibition measured after 48 hrs by SRB assay
MDA-MB-435 = experiment: Antiproliferative activity against human MDA-MB-435 cells assessed as cell growth inhibition measured after 48 hrs by SRB assay; conditions: MDA-MB-435, 48 h
SK-MEL-2 = experiment: Antiproliferative activity against human SK-MEL-2 cells assessed as cell growth inhibition measured after 48 hrs by SRB assay; conditions: SK-MEL-2, 48 h
SK-MEL-5 = experiment: Antiproliferative activity against human SK-MEL-5 cells assessed as cell growth inhibition measured after 48 hrs by SRB assay; conditions: SK-MEL-5, 48 h
SK-MEL-28 = experiment: Antiproliferative activity against human SK-MEL-28 cells assessed as total growth inhibition measured after 48 hrs by SRB assay; conditions: SK-MEL-28, 48 h
UACC-62 = experiment: Antiproliferative activity against human UACC-62 cells assessed as total growth inhibition measured after 48 hrs by SRB assay; conditions: UACC-62, 48 h
[14] = tested on: Panel leukemia (Carcinoma cell lines); experiment: cells; conditions: Homo sapiens, 48 h, read-out: INH
NSCLC = experiment: cells; conditions: Homo sapiens, 48 h, read-out: INH
[15] = tested on: Panel CNS (Carcinoma cell lines); experiment: cells; conditions: Homo sapiens, 48 h, read-out: INH
[16] = tested on: Panel ovarian (Carcinoma cell lines); experiment: cells; conditions: Homo sapiens, 48 h, read-out: INH

BDNF/NT-3 growth factors receptor, sequence (Q16620 whole entry): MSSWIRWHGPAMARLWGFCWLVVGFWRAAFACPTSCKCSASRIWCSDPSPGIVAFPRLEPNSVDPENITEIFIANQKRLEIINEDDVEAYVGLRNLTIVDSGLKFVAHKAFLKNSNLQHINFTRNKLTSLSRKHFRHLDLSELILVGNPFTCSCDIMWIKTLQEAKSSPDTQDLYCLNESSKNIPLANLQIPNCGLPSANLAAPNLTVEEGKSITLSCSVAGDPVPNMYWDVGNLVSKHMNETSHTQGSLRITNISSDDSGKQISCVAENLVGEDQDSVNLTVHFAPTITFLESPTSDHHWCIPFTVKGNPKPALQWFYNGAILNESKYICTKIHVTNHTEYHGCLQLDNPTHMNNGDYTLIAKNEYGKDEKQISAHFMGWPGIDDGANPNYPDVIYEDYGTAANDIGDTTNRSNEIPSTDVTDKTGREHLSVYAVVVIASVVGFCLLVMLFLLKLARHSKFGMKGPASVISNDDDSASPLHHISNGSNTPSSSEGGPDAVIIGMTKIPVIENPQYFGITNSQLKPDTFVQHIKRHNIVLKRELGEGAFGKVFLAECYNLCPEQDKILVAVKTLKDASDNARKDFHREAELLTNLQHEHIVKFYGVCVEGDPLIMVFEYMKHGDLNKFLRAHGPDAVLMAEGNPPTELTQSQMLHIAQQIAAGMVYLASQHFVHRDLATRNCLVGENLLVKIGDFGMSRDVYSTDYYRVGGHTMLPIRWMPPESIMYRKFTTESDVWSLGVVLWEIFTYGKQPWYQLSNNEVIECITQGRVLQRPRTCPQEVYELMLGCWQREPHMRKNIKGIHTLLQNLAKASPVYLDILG
Homeodomain-interacting protein kinase 1, sequence (Q86Z02 whole entry): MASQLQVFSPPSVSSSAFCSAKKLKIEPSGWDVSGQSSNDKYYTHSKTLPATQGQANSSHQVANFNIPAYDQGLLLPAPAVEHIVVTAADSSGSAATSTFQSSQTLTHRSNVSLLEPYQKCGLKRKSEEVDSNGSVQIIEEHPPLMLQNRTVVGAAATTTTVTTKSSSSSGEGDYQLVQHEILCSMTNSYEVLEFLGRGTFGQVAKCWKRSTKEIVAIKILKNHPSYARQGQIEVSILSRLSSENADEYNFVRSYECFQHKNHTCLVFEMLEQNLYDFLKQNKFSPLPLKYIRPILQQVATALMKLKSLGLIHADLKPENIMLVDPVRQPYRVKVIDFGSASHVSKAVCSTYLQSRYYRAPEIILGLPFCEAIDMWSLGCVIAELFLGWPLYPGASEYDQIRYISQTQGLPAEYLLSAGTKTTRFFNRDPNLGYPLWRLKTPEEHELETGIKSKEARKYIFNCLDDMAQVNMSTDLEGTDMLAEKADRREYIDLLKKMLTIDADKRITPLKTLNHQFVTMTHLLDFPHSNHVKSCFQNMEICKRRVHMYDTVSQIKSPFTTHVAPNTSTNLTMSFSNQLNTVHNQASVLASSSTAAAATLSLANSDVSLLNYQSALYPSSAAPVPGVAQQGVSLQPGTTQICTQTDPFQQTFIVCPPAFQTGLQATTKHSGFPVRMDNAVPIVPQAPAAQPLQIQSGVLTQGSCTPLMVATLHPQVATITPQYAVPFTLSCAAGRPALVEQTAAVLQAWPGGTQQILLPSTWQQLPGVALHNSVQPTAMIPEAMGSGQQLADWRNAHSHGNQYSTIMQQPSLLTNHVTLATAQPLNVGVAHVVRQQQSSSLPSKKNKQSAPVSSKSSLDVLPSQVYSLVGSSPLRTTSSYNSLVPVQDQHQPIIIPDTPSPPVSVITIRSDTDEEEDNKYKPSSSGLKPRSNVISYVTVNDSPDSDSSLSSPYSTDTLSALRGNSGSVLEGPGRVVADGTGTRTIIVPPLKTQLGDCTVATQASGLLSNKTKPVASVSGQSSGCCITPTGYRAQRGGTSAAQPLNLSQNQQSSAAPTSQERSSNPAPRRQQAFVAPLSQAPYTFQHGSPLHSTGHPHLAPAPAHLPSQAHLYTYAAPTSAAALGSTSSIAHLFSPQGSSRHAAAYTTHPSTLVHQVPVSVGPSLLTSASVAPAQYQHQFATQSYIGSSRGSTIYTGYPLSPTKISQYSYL
Fibroblast growth factor receptor 1, sequence (P11362 whole entry): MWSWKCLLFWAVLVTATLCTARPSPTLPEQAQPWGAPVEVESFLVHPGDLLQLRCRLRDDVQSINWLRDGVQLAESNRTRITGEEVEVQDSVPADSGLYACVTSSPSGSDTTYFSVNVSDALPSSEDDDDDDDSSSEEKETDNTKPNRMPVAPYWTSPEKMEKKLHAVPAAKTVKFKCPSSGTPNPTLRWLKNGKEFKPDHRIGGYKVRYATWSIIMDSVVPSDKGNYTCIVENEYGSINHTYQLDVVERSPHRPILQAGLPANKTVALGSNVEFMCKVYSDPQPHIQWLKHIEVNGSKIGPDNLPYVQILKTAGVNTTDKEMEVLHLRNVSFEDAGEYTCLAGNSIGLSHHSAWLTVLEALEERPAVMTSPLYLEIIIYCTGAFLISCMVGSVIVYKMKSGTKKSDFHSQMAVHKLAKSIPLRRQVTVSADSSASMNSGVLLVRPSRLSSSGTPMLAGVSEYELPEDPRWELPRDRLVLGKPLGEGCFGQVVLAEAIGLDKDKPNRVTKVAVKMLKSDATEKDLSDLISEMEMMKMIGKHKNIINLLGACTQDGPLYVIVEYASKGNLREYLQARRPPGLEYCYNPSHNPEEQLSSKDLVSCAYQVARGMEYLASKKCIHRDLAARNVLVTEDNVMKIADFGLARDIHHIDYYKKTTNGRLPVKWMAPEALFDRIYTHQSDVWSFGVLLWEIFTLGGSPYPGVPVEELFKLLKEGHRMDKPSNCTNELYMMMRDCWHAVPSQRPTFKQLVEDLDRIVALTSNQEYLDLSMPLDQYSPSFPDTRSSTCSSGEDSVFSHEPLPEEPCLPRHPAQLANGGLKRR
Serine/threonine-protein kinase B-raf, sequence (P15056 2-766 V600E limits assumed): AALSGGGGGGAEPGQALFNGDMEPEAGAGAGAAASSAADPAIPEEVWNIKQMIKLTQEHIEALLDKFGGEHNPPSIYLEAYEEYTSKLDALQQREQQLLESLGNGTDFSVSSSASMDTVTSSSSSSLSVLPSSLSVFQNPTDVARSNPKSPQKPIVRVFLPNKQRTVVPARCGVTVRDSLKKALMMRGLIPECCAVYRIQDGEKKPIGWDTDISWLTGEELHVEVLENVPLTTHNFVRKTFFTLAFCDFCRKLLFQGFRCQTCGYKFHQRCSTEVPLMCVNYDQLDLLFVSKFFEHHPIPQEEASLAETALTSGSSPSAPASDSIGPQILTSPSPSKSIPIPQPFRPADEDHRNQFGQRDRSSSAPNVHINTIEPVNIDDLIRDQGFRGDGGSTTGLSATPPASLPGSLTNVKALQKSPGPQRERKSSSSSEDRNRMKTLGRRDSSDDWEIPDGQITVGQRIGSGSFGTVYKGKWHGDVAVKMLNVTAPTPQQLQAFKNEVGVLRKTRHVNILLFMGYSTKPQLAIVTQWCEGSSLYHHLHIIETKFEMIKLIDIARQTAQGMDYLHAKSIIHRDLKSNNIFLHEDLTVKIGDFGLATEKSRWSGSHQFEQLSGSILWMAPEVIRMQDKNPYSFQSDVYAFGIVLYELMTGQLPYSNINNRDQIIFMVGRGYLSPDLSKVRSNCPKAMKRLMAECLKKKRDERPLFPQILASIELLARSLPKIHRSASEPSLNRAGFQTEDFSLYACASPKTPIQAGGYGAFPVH
Serine/threonine-protein kinase/endoribonuclease IRE1, sequence (O75460 whole entry): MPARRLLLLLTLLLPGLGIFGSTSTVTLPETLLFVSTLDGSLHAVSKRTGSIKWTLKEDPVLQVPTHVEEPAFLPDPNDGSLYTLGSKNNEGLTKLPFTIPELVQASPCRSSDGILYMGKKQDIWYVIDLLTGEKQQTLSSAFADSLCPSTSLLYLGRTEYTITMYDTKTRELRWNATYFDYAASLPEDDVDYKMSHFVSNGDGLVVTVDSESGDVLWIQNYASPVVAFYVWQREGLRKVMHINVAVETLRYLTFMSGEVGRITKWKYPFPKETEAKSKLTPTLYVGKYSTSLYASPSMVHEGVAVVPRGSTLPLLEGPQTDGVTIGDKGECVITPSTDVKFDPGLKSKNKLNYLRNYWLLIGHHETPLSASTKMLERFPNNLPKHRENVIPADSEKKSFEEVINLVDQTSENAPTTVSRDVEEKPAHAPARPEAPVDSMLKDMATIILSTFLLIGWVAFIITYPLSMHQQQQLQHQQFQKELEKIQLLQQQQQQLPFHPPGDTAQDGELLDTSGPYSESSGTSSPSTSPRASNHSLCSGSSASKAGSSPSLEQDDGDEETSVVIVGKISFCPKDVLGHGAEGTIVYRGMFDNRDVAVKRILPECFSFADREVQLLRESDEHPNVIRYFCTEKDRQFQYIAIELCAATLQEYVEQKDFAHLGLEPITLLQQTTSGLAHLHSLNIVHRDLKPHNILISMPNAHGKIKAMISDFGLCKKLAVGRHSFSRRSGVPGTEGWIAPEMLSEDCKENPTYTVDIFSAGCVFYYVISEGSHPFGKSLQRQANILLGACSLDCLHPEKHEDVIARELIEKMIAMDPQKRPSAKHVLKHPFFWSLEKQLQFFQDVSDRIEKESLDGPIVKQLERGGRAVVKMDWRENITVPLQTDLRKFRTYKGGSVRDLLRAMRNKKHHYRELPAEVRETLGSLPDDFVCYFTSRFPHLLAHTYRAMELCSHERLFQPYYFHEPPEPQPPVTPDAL
Mitogen-activated protein kinase 8, sequence (P45983 whole entry): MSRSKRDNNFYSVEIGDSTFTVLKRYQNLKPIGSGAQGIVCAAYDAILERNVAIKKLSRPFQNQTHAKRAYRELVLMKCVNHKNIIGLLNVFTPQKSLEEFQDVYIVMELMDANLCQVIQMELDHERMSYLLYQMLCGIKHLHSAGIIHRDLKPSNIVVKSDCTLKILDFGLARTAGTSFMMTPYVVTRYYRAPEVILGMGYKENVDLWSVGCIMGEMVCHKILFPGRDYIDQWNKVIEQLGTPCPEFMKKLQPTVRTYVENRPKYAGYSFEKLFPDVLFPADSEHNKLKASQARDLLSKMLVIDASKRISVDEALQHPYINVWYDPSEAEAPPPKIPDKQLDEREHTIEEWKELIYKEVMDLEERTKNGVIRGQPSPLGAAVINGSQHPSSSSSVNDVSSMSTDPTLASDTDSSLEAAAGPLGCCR

SMILES: O=S(=O)(NCCCNc1nccc(-c2c(-c3cccc(O)c3)nc3sccn23)n1)c1cccc(F)c1
- IC50 [1]: 0.98 nM
- IC50 [2]: 5 nM
- IC50 [3]: 10200 nM
- IC50 [4]: 10600 nM
- IC50 [5]: 4880 nM
- IC50 [6]: 1870 nM
- IC50 [7]: 980 nM
- IC50 [8]: 1780 nM
- IC50 [9]: 10300 nM
- IC50 [10]: 10300 nM
- IC50 [11]: 2930 nM
- IC50 [12]: 2380 nM
- IC50 [13]: 2410 nM
- IC50 (Malme-3M): 2600 nM
- IC50 (MDA-MB-435): 2000 nM
- IC50 (SK-MEL-2): 2320 nM
- IC50 (SK-MEL-5): 1060 nM
- TGI (SK-MEL-28): 6860 nM
- TGI (UACC-62): 2730 nM
- inhibition at 10 µM [14]: 93.8%
- inhibition at 10 µM (NSCLC): 83.1%
- inhibition at 10 µM [15]: 83.1%
- inhibition at 10 µM [16]: 75%

Reference: ChEMBL document CHEMBL5046217, “Discovery of New Imidazo[2,1-b]thiazole Derivatives as Potent Pan-RAF Inhibitors with Promising In Vitro and In Vivo Anti-melanoma Activity” (J Med Chem, 2021)
